For data set [1], the system named is Human immunodeficiency virus 1. Description: Antiviral activity against HIV1 3B infected in human CEM cells assessed as inhibition of virus-induced cytopathicity. The data set is classed as functional, organism-based. Conditions: Human immunodeficiency virus 1, 3B, CCRF-CEM. Put shortly:
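CEM cells (~4.5 × 10⁵/mL) were infected with HIV-1 IIIB at 100 CCID₅₀/mL and exposed to compound dilutions (final 0.62–2000 μM) at 37 °C. Giant cell formation was scored microscopically after 4–5 days. EC₅₀ is the concentration preventing syncytium formation by 50%.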

The nature of data set [2]: Solubility in water. The format is physicochemical. Put shortly: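 Excess solid was suspended in deionized water, sonicated 10 min at room temperature, equilibrated overnight at room temperature and centrifuged. Supernatant was diluted into a five-point standard curve range. Concentration came from HPLC peak area against a DMSO-dissolved standard of known concentration.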

The subject of data set [3] is Serum. In words: Stability in 20 % human serum assessed as 6-aminoquinoline formation after 2 hrs. The data set is classed as ADME, cell-free. Put shortly: (§1)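 Prodrug (50 μM) in PBS with 0.1% DMSO was incubated at 37 °C with purified CD26 (1.5 mU) or 20% human or bovine serum in PBS. Samples taken at time points were quenched in cold methanol on ice, centrifuged at 4 °C and analyzed by RP-8 HPLC. Buffer A was 50 mM NaH₂PO₄ with 5 mM heptanesulfonic acid, pH 3.2; buffer B was acetonitrile.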

In data set [4] the test system is Serum. In words: Stability in 20 % bovine serum assessed as 6-aminoquinoline formation after 2 hrs. Conditions: cattle. The data set is classed as ADME, cell-free, Bos taurus. Put shortly:
as §1

The subject of a further data set is CCRF-CEM. In words: Cytotoxicity against human CEM cells assessed as inhibition of cell proliferation after 48 hrs. The data set is classed as functional, cell-based.
In another data set the test system is HeLa. Description: Cytotoxicity against human HeLa cells assessed as inhibition of cell proliferation after 48 hrs. The data set is classed as functional, cell-based.
Another data set concerns L1210. In words: Cytotoxicity against mouse L1210 cells assessed as inhibition of cell proliferation after 48 hrs. The format is functional, cell-based. Conditions: L1210, 48 h. Put shortly: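 L1210 cells were seeded at (5–7.5) × 10⁴ cells/well in 200 μL wells with compound. Cell number was counted by Coulter counter after 48 h. IC₅₀ is the concentration inhibiting proliferation by 50%.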

Data set [5] deals with Serum. Description: Stability in 20 % bovine serum assessed as 6-aminoquinoline formation within 4 hrs. The format is ADME, cell-free, Bos taurus. Conditions: cattle. Put shortly: as §1
Data set [6] is described as follows: Stability assessed as 6-aminoquinoline formation in human recombinant CD26 measured within 4 hrs. The format is ADME. Put shortly: as §1
Data set [7] has as its system Serum. Description: Stability in 20 % human serum assessed as 6-aminoquinoline formation within 4 hrs. The data set is classed as ADME, cell-free. Put shortly: as §1
In data set [8] the test system is Vaccinia virus. In words: Antiviral activity against Vaccinia virus Lederle infected in HEL cells assessed as inhibition of virus-induced cytopathicity. Particulars: Orthopoxvirus vaccinia. The format is functional, organism-based. On the technique in general: Damage to the host cells serves as the signal in cytopathic effect assays.
In data set [9] the test system is Human alphaherpesvirus 1. In words: Antiviral activity against HSV1 KOS infected in HEL cells assessed as inhibition of virus-induced cytopathicity. The format is functional, organism-based. Conditions: Human alphaherpesvirus 1, KOS. Put shortly: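 HEL cell cultures in 96-well plates were infected with HSV-1 (KOS) at 100 CCID₅₀/mL in the presence or absence of compound.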

Data set [10] has as its system Vaccinia virus. In words: Antiviral activity against Vaccinia virus Lederle infected in HEL cells assessed as inhibition of virus-induced cytopathicity in presence of vildagliptin. The data set is classed as functional, organism-based. Particulars: Orthopoxvirus vaccinia.
Data set [11] concerns Human alphaherpesvirus 1. In words: Antiviral activity against HSV1 KOS infected in HEL cells assessed as inhibition of virus-induced cytopathicity in presence of vildagliptin. The format is functional, organism-based. Conditions: Human alphaherpesvirus 1, KOS. Put shortly:
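HEL cells were infected with HSV-1 (KOS) at 100 CCID₅₀/mL with compound. The CD26 inhibitor vildagliptin (20 μM) was added once at the start of infection.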

In the next data set the target is Dipeptidyl peptidase 4 (Homo sapiens, UniProt P27487). In words: Inhibition of human DPP4 from human Caco-2 cells. The format is cell-based.
Sequence of Dipeptidyl peptidase 4 (P27487 whole entry): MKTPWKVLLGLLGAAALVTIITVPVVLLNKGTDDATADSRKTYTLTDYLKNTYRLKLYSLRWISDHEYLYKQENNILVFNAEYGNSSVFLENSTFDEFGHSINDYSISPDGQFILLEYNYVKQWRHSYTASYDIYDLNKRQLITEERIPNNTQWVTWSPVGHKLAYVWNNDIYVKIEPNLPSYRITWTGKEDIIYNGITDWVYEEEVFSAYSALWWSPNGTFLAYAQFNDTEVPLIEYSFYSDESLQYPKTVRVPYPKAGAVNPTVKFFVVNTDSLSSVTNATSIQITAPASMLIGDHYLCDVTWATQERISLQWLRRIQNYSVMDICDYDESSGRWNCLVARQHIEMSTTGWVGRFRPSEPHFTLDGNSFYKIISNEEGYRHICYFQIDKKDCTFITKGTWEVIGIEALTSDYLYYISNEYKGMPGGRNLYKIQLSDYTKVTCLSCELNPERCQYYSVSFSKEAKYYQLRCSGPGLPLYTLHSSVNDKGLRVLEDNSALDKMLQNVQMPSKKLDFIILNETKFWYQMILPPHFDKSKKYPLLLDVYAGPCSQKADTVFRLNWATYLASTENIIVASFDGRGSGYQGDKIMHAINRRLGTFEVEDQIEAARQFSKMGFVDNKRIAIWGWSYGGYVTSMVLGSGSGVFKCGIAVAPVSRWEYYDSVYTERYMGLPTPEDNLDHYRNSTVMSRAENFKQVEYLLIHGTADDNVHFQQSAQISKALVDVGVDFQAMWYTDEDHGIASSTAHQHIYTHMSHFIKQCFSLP

Converted amounts (≈) assume the structure as drawn. Peptide text beside a SMILES is read from it. * marks the point of attachment. X2 = OC[C@H]1O[C@@H](n2cnc3c(N*)ncnc32)[C@@H](O)[C@@H]1O; X1 = O=c1nc(N*)ccn1[C@@H]1O[C@H](CO)[C@@H](O)[C@@H]1O

The EC50 is the concentration needed to bring the measured effect to its halfway point. With `CC(C)(C)[Si](C)(C)OC[C@H]1O[C@@H](n2ccc(N)nc2=O)[C@@H](O)[C@@H]1O[Si](C)(C)C(C)(C)C`, in data set [1], the concentration giving a half-maximal response (EC50) is 0.07 µM.

In general, solubility refers to how much of the substance goes into solution per volume. A high value points to a readily soluble substance. `CC(C)[C@H](N)C(=O)N1CCC[C@H]1C(=O)Nc1ccc2ncccc2c1` showed a solubility in data set [2] of 33.2 mg/mL (≈ 97.5 mM).

In data set [2], `N[C@@H](CC(=O)O)C(=O)N1CCC[C@H]1C(=O)Nc1ccc2ncccc2c1` came in with a solubility of 47.8 mg/mL (≈ 134 mM).

For the compound `Cc1cn([C@@H]2O[C@H](CO[Si](C)(C)C(C)(C)C)[C@@]3(OS(=O)(=O)C=C3N)[C@H]2O[Si](C)(C)C(C)(C)C)c(=O)nc1NC(=O)[C@@H]1CCCN1C(=O)[C@@H](NC(=O)[C@@H]1CCCN1C(=O)[C@@H](N)C(C)C)C(C)C`, the Activity came out at 20% in the data set with Serum [3] and 40% in the data set with Serum [4].

For the compound `Nc1ccc2ncccc2c1`, the concentration in solution in [2] (solubility) was 7.01 mg/mL (≈ 48.6 mM).

A word on the IC50: it is the point on the concentration scale where inhibition reaches its midpoint. `CC(C)[C@H](N)C(=O)N[C@@H](C)C(=O)N[C@H](C(=O)N1CCC[C@H]1C(=O)Nc1ccn([C@@H]2O[C@H](CO)[C@@H](O)[C@@H]2O)c(=O)n1)C(C)C` (H-VAVP-X1): the half-inhibitory concentration (IC50) amounted to 0.05 µM in the data set on CCRF-CEM, 0.56 µM with HeLa and 0.082 µM with L1210.

For the compound `CC(C)[C@H](N)C(=O)N1CCC[C@H]1C(=O)N[C@H](C(=O)N1CCC[C@H]1C(=O)Nc1ccn([C@@H]2O[C@H](CO)[C@@H](O)[C@@H]2O)c(=O)n1)C(C)C` (H-VPVP-X1), the figures for the IC50 in the data set on CCRF-CEM, in the data set with HeLa and in the data set with L1210 were 0.057 µM, 0.63 µM and 0.1 µM, respectively. Also, the Activity (with Serum [5]; in [6]; in the data set with Serum [7]) was 80% throughout.

`CC(C)[C@H](N)C(=O)N1CCC[C@H]1C(=O)N[C@H](C(=O)N1CCC[C@H]1C(=O)Nc1ncnc2c1ncn2[C@@H]1O[C@H](CO)[C@@H](O)[C@@H]1O)C(C)C` (H-VPVP-X2): the concentration for a half-maximal effect (EC50) turned out to be 16 µM with Vaccinia virus [8], 54 µM in the data set with Human alphaherpesvirus 1 [9], 135 µM with Vaccinia virus [10] and 238 µM with Human alphaherpesvirus 1 [11]. Further, the solubility in data set [2] is 34.7 mg/mL (≈ 52.7 mM).

As for `Nc1ccn([C@@H]2O[C@H](CO)[C@@H](O)[C@@H]2O)c(=O)n1` [CYTARABINE], the IC50 with HeLa amounted to 0.26 µM.

Take `Nc1ncnc2c1ncn2[C@@H]1O[C@H](CO)[C@@H](O)[C@@H]1O` [VIDARABINE]: the EC50 amounted to 8.3 µM in the data set on Vaccinia virus [8], 35 µM in the data set with Human alphaherpesvirus 1 [9], 10 µM in the data set with Vaccinia virus [10] and 42 µM with Human alphaherpesvirus 1 [11]. On Dipeptidyl peptidase 4, 0.062 µM corresponded to half-maximal inhibition (IC50).

The values are drawn from ChEMBL document CHEMBL1156792, “Application of the dipeptidyl peptidase IV (DPPIV/CD26) based prodrug approach to different amine-containing drugs” (J Med Chem, 2010).
